According to ChEMBL document CHEMBL3608286, “Azaphilone and Diphenyl Ether Derivatives from a Gorgonian-Derived Strain of the Fungus Penicillium pinophilum” (J Nat Prod, 2015):
pIC50: −log10 of the molar value. In brackets after ≈: the same amount, converted by molar mass.

Columns and labels:
[1] = test system: RD; assay: Cytotoxicity against human RD cells by neutral red method; format: functional, cell-based
Outline: (§1)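 Human cancer cell lines (HeLa, Hep-2, RD) assayed by Neutral Red uptake, giving IC50. Adriamycin was the positive control.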

[2] = Cytotoxicity against human Hep2 cells by neutral red method; format: functional, cell-based; conditions: HEp-2; outline: as §1
[3] = test system: Amphibalanus amphitrite; assay: Antifouling activity against larval settlements of Balanus amphitrite Darwin cyprids; format: functional, organism-based
Outline: (§2)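 Barnacle cyprid larvae tested for inhibition of settlement, following a procedure from earlier literature. SeaNine 211 served as the positive control. EC50 was taken for settlement inhibition and LC50 for larval toxicity, with LC50/EC50 as the ratio.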

[4] = test system: Amphibalanus amphitrite; assay: Selectivity index, ratio of CC50 for Balanus amphitrite Darwin cyprids to EC50 for antifouling activity against larval settlements of Balanus amphitrite Darwin cyprids; outline: as §2
[5] = test system: HeLa; assay: Cytotoxicity against human HeLa cells by neutral red method; format: functional, cell-based; outline: as §1
[6] = Amphibalanus amphitrite, Darwin, read-out: EC50

Row | SMILES | EC50 [3] | Ratio CC50/EC50 [4] | EC50 [3, 6] [µg/mL] | other results
1 | COc1cccc2c1C(=O)c1c(O)c3c(c(O)c1C2=O)C[C@@](O)(C(=O)CO)C[C@@H]3O[C@H]1C[C@H](N)[C@H](O)[C@H](C)O1 [DOXORUBICIN] | – | – | – | pIC50 [1]: 5.70; pIC50 [2]: 5.82
2 | Cc1cc(O)cc(O)c1C(=O)O[C@]1(C)C(=O)C=C2C=C(/C=C/CO)OC[C@H]2[C@@H]1O | Not Active | – | – | –
3 | Cc1cc(O)cc(O)c1C(=O)O[C@H]1[C@@H]2COC(CC(C)O)=CC2=CC(=O)[C@@]1(C)O (some centres undefined) | Not Active | – | – | –
4 | Cc1cc(O)cc(O)c1C(=O)O[C@H]1[C@@H]2COC(/C=C/CO)=CC2=CC(=O)[C@@]1(C)O [PINOPHILIN B] | Not Active | – | – | –
5 | Cc1cc(O)cc(O)c1C(=O)O[C@]1(C)C(=O)C2=C(C=C(/C=C/C(=O)O)OC2)C[C@H]1O | Not Active | – | – | –
6 | COc1c([C@@H](O)CC(C)(C)O)ccc2c1C(=O)OCc1cc(C)cc(O)c1O2 | – | >50 | 20 (≈ 51.5 µM) | –
7 | C/C=C/C1=CC2=CC(=O)[C@@](C)(O)[C@@H](OC(=O)c3c(C)cc(O)cc3O)C2=CO1 | Not Active | – | – | –
8 | COc1c([C@@H](O)CC(C)C)ccc2c1C(=O)OCc1cc(C)cc(O)c1O2 [PENICILLIDE] | – | >50 | 2.6 (≈ 6.98 µM) | pIC50 [1]: 5.11; pIC50 [2]: 5.17
9 | Cc1cc(O)cc(O)c1C(=O)O[C@]1(C)C(=O)C=C2C=C(/C=C/C(=O)O)OC=C2C1=O | Not Active | – | – | –
10 | CCCCCCCCn1sc(Cl)c(Cl)c1=O | – | 20.3 | 1.2 (≈ 4.25 µM) | –
11 | COc1c([C@H](CC(C)C)OC(C)=O)ccc2c1C(=O)OCc1cc(C)cc(O)c1O2 | – | >50 | 10 (≈ 24.1 µM) | –
12 | C/C=C/C1=CC2=CC(=O)[C@@](C)(O)[C@@H](OC(=O)c3c(C)cc(O)cc3O)[C@@H]2CO1 | Not Active | – | – | –
13 | COc1c([C@@H](O)CC(C)C)ccc2c1C(=O)OCc1cc(CO)cc(O)c1O2 | – | >50 | 6 (≈ 15.4 µM) | pIC50 [5]: 5.21
14 | C/C=C/C1=CC2=CC(=O)[C@@](C)(OC(=O)c3c(C)cc(O)cc3O)C(=O)C2=CO1 | Not Active | – | – | –
15 | Cc1cc(O)cc(O)c1C(=O)O[C@]1(C)C(=O)C=C2C=C(/C=C/CO)OC=C2C1=O | Not Active | – | – | –
